Data as given in ChEMBL document CHEMBL1146451, “Spirostanol and furostanol glycosides from the fresh tubers of Polianthes tuberosa” (J Nat Prod, 2004).
≈ marks a conversion by molar mass, not a printed value.

Test system: HeLa
Experiment: Cytotoxicity against human HeLa cells after 72 hrs by MTT assay
Format: functional, cell-based
How it was run: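 HeLa cells seeded at 2 × 10^4 cells/mL in RPMI 1640, preincubated 12 h at 37 °C in 5% CO2/air. Samples added in DMSO to final 25, 20, 15, 10, 5, 2.5, 1.25, 0.80 µg/mL; DMSO alone in control wells.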

C[C@@H]1CC[C@@]2(OC1)O[C@H]1C[C@H]3[C@@H]4CC[C@H]5C[C@@H](O[C@@H]6O[C@H](CO)[C@H](O[C@@H]7O[C@H](CO)[C@@H](O)[C@H](O)[C@H]7O[C@@H]7O[C@H](CO)[C@@H](O)[C@H](O)[C@H]7O)[C@H](O)[C@H]6O)CC[C@]5(C)[C@H]4CC(=O)[C@]3(C)[C@H]1[C@@H]2C and C[C@@H]1CC[C@@]2(OC1)O[C@H]1C[C@H]3[C@@H]4CC[C@H]5C[C@@H](O[C@@H]6O[C@H](CO)[C@H](O[C@@H]7O[C@H](CO)[C@@H](O)[C@H](O[C@@H]8OC[C@@H](O)[C@H](O)[C@H]8O)[C@H]7O[C@@H]7O[C@H](CO)[C@@H](O)[C@H](O)[C@H]7O)[C@H](O)[C@H]6O)CC[C@]5(C)[C@H]4CC(=O)[C@]3(C)[C@H]1[C@@H]2C are within 1.5-fold of each other in IC50: 8.61 µg/mL (≈ 9.39 µM) for the first, 8.17 µg/mL (≈ 7.79 µM) for the second.

First: C[C@@H]1CC[C@@]2(OC1)O[C@H]1C[C@H]3[C@@H]4CC[C@H]5C[C@@H](O[C@@H]6O[C@H](CO)[C@H](O[C@@H]7O[C@H](CO)[C@@H](O)[C@H](O[C@@H]8O[C@H](CO)[C@@H](O)[C@H](O)[C@H]8O)[C@H]7O[C@@H]7O[C@H](CO)[C@@H](O)[C@H](O[C@@H]8OC[C@@H](O)[C@H](O)[C@H]8O)[C@H]7O)[C@H](O)[C@H]6O)CC[C@]5(C)[C@H]4CC(=O)[C@]3(C)[C@H]1[C@@H]2C [AGAMENOSIDE F]
Second: C[C@@H]1CC[C@@]2(OC1)O[C@H]1C[C@H]3[C@@H]4CC[C@H]5C[C@@H](O[C@@H]6O[C@H](CO)[C@H](O[C@@H]7O[C@H](CO)[C@@H](O)[C@H](O[C@@H]8O[C@H](CO)[C@@H](O)[C@H](O)[C@H]8O)[C@H]7O[C@@H]7O[C@H](CO)[C@@H](O)[C@H](O[C@@H]8OC[C@@H](O)[C@H](O)[C@H]8O)[C@H]7O)[C@H](O)[C@H]6O)CC[C@]5(C)[C@H]4CC[C@]3(C)[C@H]1[C@@H]2C [POLIANTHOSIDE B]
The IC50 of the first is lower: 5.1 µg/mL (≈ 4.21 µM) for the first, > 20 µg/mL for the second.

C[C@@H]1CC[C@@]2(OC1)O[C@H]1C[C@H]3[C@@H]4C[C@H](O)[C@H]5C[C@@H](O[C@@H]6O[C@H](CO)[C@H](O[C@@H]7O[C@H](CO)[C@@H](O)[C@H](O[C@@H]8OC[C@@H](O)[C@H](O)[C@H]8O)[C@H]7O[C@@H]7O[C@H](CO)[C@@H](O)[C@H](O[C@@H]8OC[C@@H](O)[C@H](O)[C@H]8O)[C@H]7O)[C@H](O)[C@H]6O)CC[C@]5(C)[C@H]4CC[C@]3(C)[C@H]1[C@@H]2C and C[C@@H]1CC[C@@]2(OC1)O[C@H]1C[C@H]3[C@@H]4CC[C@H]5C[C@@H](O[C@@H]6O[C@H](CO)[C@H](O[C@@H]7O[C@H](CO)[C@@H](O)[C@H](O[C@@H]8OC[C@@H](O)[C@H](O)[C@H]8O)[C@H]7O[C@@H]7O[C@H](CO)[C@@H](O)[C@H](O[C@@H]8OC[C@@H](O)[C@H](O)[C@H]8O)[C@H]7O)[C@H](O)[C@H]6O)CC[C@]5(C)[C@H]4CC[C@]3(C)[C@H]1[C@@H]2C are within 1.5-fold of each other in IC50: 7.5 µg/mL (≈ 6.34 µM) for the first, 7.2 µg/mL (≈ 6.17 µM) for the second.

First: C[C@H](CC[C@@]1(O)O[C@H]2C[C@H]3[C@@H]4CC[C@H]5C[C@@H](O[C@@H]6O[C@H](CO)[C@H](O[C@@H]7O[C@H](CO)[C@@H](O)[C@H](O[C@@H]8O[C@H](CO)[C@@H](O)[C@H](O)[C@H]8O)[C@H]7O[C@@H]7O[C@H](CO)[C@@H](O)[C@H](O[C@@H]8OC[C@@H](O)[C@H](O)[C@H]8O)[C@H]7O)[C@H](O)[C@H]6O)CC[C@]5(C)[C@H]4CC[C@]3(C)[C@H]2[C@@H]1C)CO[C@@H]1O[C@H](CO)[C@@H](O)[C@H](O)[C@H]1O [POLIANTHOSIDE G]
Second: C[C@H](CC[C@@]1(O)O[C@H]2C[C@H]3[C@@H]4CC[C@H]5C[C@@H](O[C@@H]6O[C@H](CO)[C@H](O[C@@H]7O[C@H](CO)[C@@H](O)[C@H](O[C@@H]8OC[C@@H](O)[C@H](O)[C@H]8O)[C@H]7O[C@@H]7O[C@H](CO)[C@@H](O)[C@H](O[C@@H]8OC[C@@H](O)[C@H](O)[C@H]8O)[C@H]7O)[C@H](O)[C@H]6O)CC[C@]5(C)[C@H]4CC[C@]3(C)[C@H]2[C@@H]1C)CO[C@@H]1O[C@H](CO)[C@@H](O)[C@H](O)[C@H]1O [POLIANTHOSIDE F]
The IC50 of the first is 3.7-fold lower: 5.36 µg/mL (≈ 3.89 µM) for the first, 20 µg/mL (≈ 14.8 µM) for the second.

Going from C[C@@H]1CC[C@@]2(OC1)O[C@H]1C[C@H]3[C@@H]4CC[C@H]5C[C@@H](O[C@@H]6O[C@H](CO)[C@H](O[C@@H]7O[C@H](CO)[C@@H](O)[C@H](O[C@@H]8O[C@H](CO)[C@@H](O)[C@H](O)[C@H]8O)[C@H]7O[C@@H]7O[C@H](CO)[C@@H](O)[C@H](O[C@@H]8O[C@H](CO)[C@@H](O)[C@H](O)[C@H]8O)[C@H]7O)[C@H](O)[C@H]6O)CC[C@]5(C)[C@H]4CC[C@]3(C)[C@H]1[C@@H]2C [POLIANTHOSIDE C] to C[C@H](CC[C@@]1(O)O[C@H]2C[C@H]3[C@@H]4CC[C@H]5C[C@@H](O[C@@H]6O[C@H](CO)[C@H](O[C@@H]7O[C@H](CO)[C@@H](O)[C@H](O[C@@H]8OC[C@@H](O)[C@H](O)[C@H]8O)[C@H]7O[C@@H]7O[C@H](CO)[C@@H](O)[C@H](O)[C@H]7O)[C@H](O)[C@H]6O)CC[C@]5(C)[C@H]4CC[C@]3(C)[C@H]2[C@@H]1C)CO[C@@H]1O[C@H](CO)[C@@H](O)[C@H](O)[C@H]1O, the IC50 falls from > 20 µg/mL to 18.8 µg/mL (≈ 15.5 µM).

Compared with C[C@H](CC[C@@]1(O)O[C@H]2C[C@H]3[C@@H]4CC[C@H]5C[C@@H](O[C@@H]6O[C@H](CO)[C@H](O[C@@H]7O[C@H](CO)[C@@H](O)[C@H](O[C@@H]8OC[C@@H](O)[C@H](O)[C@H]8O)[C@H]7O[C@@H]7O[C@H](CO)[C@@H](O)[C@H](O)[C@H]7O)[C@H](O)[C@H]6O)CC[C@]5(C)[C@H]4CC(=O)[C@]3(C)[C@H]2[C@@H]1C)CO[C@@H]1O[C@H](CO)[C@@H](O)[C@H](O)[C@H]1O [POLIANTHOSIDE D], C[C@H](CC[C@@]1(O)O[C@H]2C[C@H]3[C@@H]4CC[C@H]5C[C@@H](O[C@@H]6O[C@H](CO)[C@H](O[C@@H]7O[C@H](CO)[C@@H](O)[C@H](O[C@@H]8OC[C@@H](O)[C@H](O)[C@H]8O)[C@H]7O[C@@H]7O[C@H](CO)[C@@H](O)[C@H](O[C@@H]8OC[C@@H](O)[C@H](O)[C@H]8O)[C@H]7O)[C@H](O)[C@H]6O)CC[C@]5(C)[C@H]4CC(=O)[C@]3(C)[C@H]2[C@@H]1C)CO[C@@H]1O[C@H](CO)[C@@H](O)[C@H](O)[C@H]1O [POLIANTHOSIDE E] is 1.5-fold lower in IC50: 7.86 µg/mL (≈ 6.39 µM) for the first, 5.21 µg/mL (≈ 3.83 µM) for the second.

Molecule C[C@@H]1CC[C@@]2(OC1)O[C@H]1C[C@H]3[C@@H]4CC[C@H]5C[C@@H](O[C@@H]6O[C@H](CO)[C@H](O[C@@H]7O[C@H](CO)[C@@H](O)[C@H](O[C@@H]8OC[C@@H](O)[C@H](O)[C@H]8O)[C@H]7O[C@@H]7O[C@H](CO)[C@@H](O)[C@H](O[C@@H]8OC[C@@H](O)[C@H](O)[C@H]8O)[C@H]7O)[C@H](O)[C@H]6O)CC[C@]5(C)[C@H]4CC(=O)[C@]3(C)[C@H]1[C@@H]2C has an IC50 of 4.02 µg/mL (≈ 3.4 µM).
